Laboratory results taken from ChEMBL document CHEMBL1759940, “Synthesis and anticonvulsant activity of 8-alkoxy-5,6-dihydro-4H-[1,2,4]triazolo[4,3-a][1]benzazepin-1-one derivatives” (Eur J Med Chem, 2011).
Activity calls are given as the source filed them. The rule behind the calls is not given here.

Experiments:
[1] = Neurotoxicity against Swiss mouse after 4 hrs by rotarod ataxia test; assay type: toxicity, organism-based; settings: in vivo
Outline: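 Neurologic deficit was scored in Swiss mice (18-22 g) by rotarod ataxia test after i.p. dosing in DMSO (phase I: 30, 100, 300 mg/kg, assessed at 30 min and 4 h). For TD50, groups of 10 mice received a range of doses giving at least three points within 10-90% minimal neurotoxicity, calculated by trimmed Spearman-Karber with 95% confidence intervals.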

Mus musculus [2] = experiment: Anticonvulsant activity in Swiss mouse assessed as protection against maximal electroshock-induced seizures at 30 mg/kg, ip administered 30 mins before electroshock challenge measured after 30 mins; assay type: functional, organism-based; set-up: dose 30 mg/kg
Outline: (§1)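 Swiss mice (18-22 g) given the test compound i.p. in DMSO at 30, 100 or 300 mg/kg for phase I screening. Maximal electroshock was applied 30 min after dosing, and protection against the MES-induced seizure was scored.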

Mus musculus [3] = species: Mus musculus; experiment: Protective index, ratio of TD50 for Swiss mouse to ED50 for Swiss mouse by maximal electroshock-induced seizures test; assay type: functional
Mus musculus [4] = experiment: Anticonvulsant activity in Swiss mouse assessed as protection against subcutaneous pentylenetetrazol-induced seizures at 100 mg/kg, ip after 30 mins; assay type: functional, organism-based; set-up: dose 100 mg/kg
Outline: (§2)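 Swiss mice (18-22 g) were dosed i.p. in DMSO at 30, 100 or 300 mg/kg. Pentylenetetrazol (85 mg/kg) was then injected s.c. Protection meant no clonic spasms lasting at least 5 s over a 30 min period after test compound administration.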

Mus musculus [5] = experiment: Anticonvulsant activity in Swiss mouse assessed as protection against subcutaneous pentylenetetrazol-induced seizures at 30 mg/kg, ip after 30 mins; assay type: functional, organism-based; set-up: dose 30 mg/kg; outline: as §2
Mus musculus [6] = experiment: Anticonvulsant activity in ip dosed Swiss mouse assessed as protection against maximal electroshock-induced seizures administered 30 mins before electroshock challenge measured after 30 mins; assay type: functional
Outline: (§3)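 Phase II quantification in Swiss mice (18-22 g), with compounds dissolved in DMSO and given i.p. Groups of 10 mice received a range of doses until at least three points fell within 10-90% protection against MES-induced seizures. ED50 and 95% confidence intervals were derived by the trimmed Spearman-Karber method.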

Mus musculus [7] = experiment: Anticonvulsant activity in Swiss mouse assessed as protection against maximal electroshock-induced seizures at 100 mg/kg, ip administered 30 mins before electroshock challenge measured after 30 mins; assay type: functional, organism-based; set-up: dose 100 mg/kg; outline: as §1
Mus musculus [8] = experiment: Protective index, ratio of TD50 for Swiss mouse to ED50 for Swiss mouse by subcutaneous pentylenetetrazol-induced seizure test; assay type: functional
Mus musculus [9] = experiment: Anticonvulsant activity in ip dosed Swiss mouse assessed as protection against maximal electroshock-induced seizures after 30 mins; assay type: functional; settings: 0.5 h; outline: as §3
Mus musculus [10] = experiment: Anticonvulsant activity in Swiss mouse assessed as protection against subcutaneous pentylenetetrazol-induced seizures at 300 mg/kg, ip after 30 mins; assay type: functional, organism-based; set-up: dose 300 mg/kg; outline: as §2
Mus musculus [11] = experiment: Anticonvulsant activity in Swiss mouse assessed as protection against maximal induced seizures at 300 mg/kg, ip administered 30 mins before electroshock challenge measured after 30 mins; assay type: functional, organism-based; set-up: dose 300 mg/kg; outline: as §1

For `O=c1[nH]nc2n1-c1ccc(OCc3cccc(F)c3)cc1CCC2`, the TD50 at 4 h [1] was greater than 931 mg/kg, the Activity (Mus musculus [2]) was “Active” and the PI (Mus musculus [3]) was greater than 52.9. The Activity (Mus musculus [4]) was “inactive”, the Activity (Mus musculus [5]) was “inactive” and the ED50 (Mus musculus [6]) was 17.6 mg/kg.
For `O=c1[nH]nc2n1-c1ccc(OCc3ccccc3Cl)cc1CCC2`, the TD50 at 4 h [1] was greater than 931 mg/kg, the PI (Mus musculus [3]) was greater than 28.3 and the Activity (Mus musculus [4]) was “inactive”. For the same compound, the ED50 (Mus musculus [6]) was 32.9 mg/kg and the Activity (Mus musculus [7]) was “Active”.
With `Cc1ccc(COc2ccc3c(c2)CCCc2n[nH]c(=O)n2-3)cc1` the TD50 at 4 h [1] was greater than 931 mg/kg, the PI (Mus musculus [3]) was greater than 18.6 and the Activity (Mus musculus [4]) was “inactive”. For the same compound, the Activity (Mus musculus [5]) was “inactive” and the ED50 (Mus musculus [6]) was 50 mg/kg.
For `O=c1[nH]nc2n1-c1ccc(OCc3cccc(Cl)c3)cc1CCC2`, the TD50 at 4 h [1] was greater than 931 mg/kg, the PI (Mus musculus [3]) was greater than 35.3 and the ED50 (Mus musculus [6]) was 26.4 mg/kg.
For `CCCCCCCOc1ccc2c(c1)CCCc1n[nH]c(=O)n1-2`, the TD50 at 4 h [1] was greater than 1120 mg/kg, the Activity (Mus musculus [2]) was “Active” and the PI (Mus musculus [3]) was greater than 63.4. For the same compound, the PI (Mus musculus [8]) was greater than 25.9, the ED50 (Mus musculus [9]) was 17.6 mg/kg and the Activity (Mus musculus [4]) was “Active”. It also gave an ED50 (Mus musculus [6]) of 17.6 mg/kg.
In the case of `O=c1[nH]nc2n1-c1ccc(OCc3ccc(Cl)cc3)cc1CCC2`, the TD50 at 4 h [1] is reported as greater than 931 mg/kg, the PI (Mus musculus [3]) is reported as greater than 23.2 and the Activity (Mus musculus [10]) is reported as “inactive”. For the same compound, the ED50 (Mus musculus [6]) was 40.1 mg/kg and the Activity (Mus musculus [7]) was “Active”.
In the case of `O=c1[nH]nc2n1-c1ccc(OCc3ccc(F)cc3)cc1CCC2`, the TD50 at 4 h [1] is reported as greater than 931 mg/kg, the PI (Mus musculus [3]) is reported as greater than 40.8 and the Activity (Mus musculus [5]) is reported as “inactive”. The ED50 (Mus musculus [6]) was 22.8 mg/kg.
With `CCCCCCOc1ccc2c(c1)CCCc1n[nH]c(=O)n1-2` the TD50 at 4 h [1] was greater than 1120 mg/kg, the Activity (Mus musculus [2]) was “Active” and the PI (Mus musculus [3]) was greater than 62.4. For the same compound, the PI (Mus musculus [8]) was greater than 24, the ED50 (Mus musculus [9]) was 17.9 mg/kg and the Activity (Mus musculus [4]) was “Active”. For the same compound, the ED50 (Mus musculus [6]) was 17.9 mg/kg.
`CCCCOc1ccc2c(c1)CCCc1n[nH]c(=O)n1-2` gave a TD50 at 4 h [1] greater than 1120 mg/kg, a PI (Mus musculus [3]) greater than 29.9 and a PI (Mus musculus [8]) greater than 17. The ED50 (Mus musculus [9]) was 37.3 mg/kg, the Activity (Mus musculus [4]) was “Active” and the ED50 (Mus musculus [6]) was 37.3 mg/kg. The Activity (Mus musculus [7]) was “Active”.
`CCCCCCCCOc1ccc2c(c1)CCCc1n[nH]c(=O)n1-2` showed a TD50 at 4 h [1] greater than 1120 mg/kg, a PI (Mus musculus [3]) greater than 54 and a PI (Mus musculus [8]) greater than 22.2. For the same compound, the ED50 (Mus musculus [9]) was 20.7 mg/kg, the Activity (Mus musculus [4]) was “Active” and the ED50 (Mus musculus [6]) was 20.7 mg/kg.
In the case of `NC(=O)N1c2ccccc2C=Cc2ccccc21` [CARBAMAZEPINE], the TD50 at 4 h [1] is reported as 74.4 mg/kg, the PI (Mus musculus [8]) is reported as less than 0.74 and the ED50 (Mus musculus [9]) is reported as 9.2 mg/kg. For the same compound, the ED50 (Mus musculus [6]) was 9.2 mg/kg.
With `COc1ccc2c(c1)CCCc1n[nH]c(=O)n1-2` the Activity (Mus musculus [10]) was “inactive”, the Activity (Mus musculus [4]) was “inactive” and the Activity (Mus musculus [5]) was “inactive”. The Activity (Mus musculus [11]) was “Active”.
For `O=c1[nH]nc2n1-c1ccc(OCc3ccc(Br)cc3)cc1CCC2`, the TD50 at 4 h [1] was greater than 931 mg/kg, the PI (Mus musculus [3]) was greater than 16.7 and the ED50 (Mus musculus [6]) was 55.8 mg/kg. For the same compound, the Activity (Mus musculus [7]) was “Active”.
With `O=c1[nH]nc2n1-c1ccc(OCc3ccccc3F)cc1CCC2` the TD50 at 4 h [1] was greater than 931 mg/kg, the Activity (Mus musculus [2]) was “Active” and the PI (Mus musculus [3]) was greater than 50.6. The Activity (Mus musculus [10]) was “inactive”, the Activity (Mus musculus [5]) was “inactive” and the ED50 (Mus musculus [6]) was 18.4 mg/kg.
For `CCCOc1ccc2c(c1)CCCc1n[nH]c(=O)n1-2`, the TD50 at 4 h [1] was greater than 931 mg/kg, the PI (Mus musculus [3]) was greater than 12.3 and the Activity (Mus musculus [5]) was “inactive”. It also gave an ED50 (Mus musculus [6]) of 75.5 mg/kg.
In the case of `O=c1[nH]nc2n1-c1ccc(OCc3ccccc3)cc1CCC2`, the TD50 at 4 h [1] is reported as greater than 931 mg/kg, the PI (Mus musculus [3]) is reported as greater than 30.5 and the ED50 (Mus musculus [6]) is reported as 30.5 mg/kg. For the same compound, the Activity (Mus musculus [7]) was “Active”.
In the case of `CCCCCOc1ccc2c(c1)CCCc1n[nH]c(=O)n1-2`, the TD50 at 4 h [1] is reported as greater than 1120 mg/kg, the Activity (Mus musculus [2]) is reported as “Active” and the PI (Mus musculus [3]) is reported as greater than 45.4. The PI (Mus musculus [8]) was greater than 29.4, the ED50 (Mus musculus [9]) was 24.6 mg/kg and the Activity (Mus musculus [4]) was “Active”. It also gave an ED50 (Mus musculus [6]) of 24.6 mg/kg.
